From PubChem BioAssay
Compounds with a hit are over-represented: about 0.79% of the library has one in this group of screens.
PKA-R1A act: activators of PKA-R1A holoenzyme, primary screen, biochemical, fluorescence polarization, Cy5-IP20, bovine R1A, mouse PKAc | cAMP-dependent protein kinase type I-alpha regulatory subunit (Bos taurus) + … | PKA-R1A dissociation; scaled: DMSO 0%, 113 µM cGMP 100% | activation, % at 11.4 µM | 340,000 compounds, 0.083% hits;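 active = percent activation above the mean of all tested compounds plus 3 SD, cut at about 19% in these data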;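 also: higher means more PKAc released from R1A so a rise in polarization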
Rin1-Abl PPI inh: inhibitors of Rin1-Abl protein binding, primary screen, biochemical, TR-FRET. Tyrosine-protein kinase ABL1 (Homo sapiens) + Ras and Rab interactor 1 (Homo sapiens), …. inhibition, % at 7.35 µM. 360,000 compounds, 0.4% hits. AID 588664, 2011; in the data active = inhibition above about 5%, passing the limit was not always enough
PKA-R2B act: activators of PKA-R2B holoenzyme, primary screen, biochemical, fluorescence polarization, Cy5-IP20, human; cAMP-dependent protein kinase catalytic subunit beta (Homo sapiens) + cAMP-dependent …; PKA-R2B holoenzyme dissociation; R2B truncated from residue 108, S112A mutant; 0% DMSO only, 100% 113 µM cGMP; activation, % at 11.4 µM; 340,000 compounds, 0.079% hits;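 active = activation above a cutoff set at the mean over all compounds plus 3 SD, cut at about 18% in these data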;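 also: higher means more holoenzyme dissociation and a rise in polarization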
Target sequence (P31323 whole entry, looked up, other chains not shown, the tested form may be a part): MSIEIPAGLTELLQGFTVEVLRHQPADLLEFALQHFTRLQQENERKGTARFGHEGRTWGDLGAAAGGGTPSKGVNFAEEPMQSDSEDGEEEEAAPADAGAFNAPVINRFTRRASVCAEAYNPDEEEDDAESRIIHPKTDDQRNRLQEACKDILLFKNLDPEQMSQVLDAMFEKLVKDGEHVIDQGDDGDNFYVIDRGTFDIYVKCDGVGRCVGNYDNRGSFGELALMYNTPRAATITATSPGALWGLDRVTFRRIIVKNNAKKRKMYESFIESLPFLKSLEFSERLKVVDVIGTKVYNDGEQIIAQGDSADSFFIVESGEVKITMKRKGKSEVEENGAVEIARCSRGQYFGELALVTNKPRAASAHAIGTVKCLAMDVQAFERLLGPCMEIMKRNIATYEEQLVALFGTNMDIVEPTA
UCH37 DUB inh: inhibitors of human UCH37 deubiquitinase, primary screen, biochemical, Ub-AMC cleavage, fluorescence; purified proteasome/UCH37; inhibition, % (no concentration beside the values); 330,000 compounds, 0.33% hits; AID 588478, 2011;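 active = mean inhibition over replicate wells above about 20%, limit read from the data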;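 also: 0% = compound-free wells with enzyme and 100% = wells lacking proteasome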
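Material: human UCH37 enzyme supplied as purified proteasome complex. Measure: % inhibition of Ub-AMC cleavage fluorescence. Medium: pH 7.4 Tris-HCl (50 mM) with ovalbumin, ATP-MgCl2, DTT. Times: 30 min preincubation with enzyme, 25 min cleavage at room temperature. Detection: AMC fluorescence intensity at 355/460 nm.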
UCH37 confirm: retest of human UCH37 deubiquitinase inhibitors, confirmation, biochemical, Ub-AMC cleavage rate, fluorescence. Proteasome-bound UCH37. shares compounds with UCH37 DUB inh. 480 compounds, 27% hits. inhibition, % at 20 µM;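 active = average inhibition over replicates above about 50%, so the earlier screening hit is confirmed, limit read from the data; inactive = the rest, counted as false positives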;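 also: based on cleavage rate fitted by regression over a 30 min kinetic read; 0% = proteasome plus Ub-AMC and 100% = Ub-AMC without proteasome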
Rin1-Abl confirm: Rin1-Abl binding inhibitor retest, confirmation, biochemical, TR-FRET; shares compounds with Rin1-Abl PPI inh; purified proteins; inhibition, % at 7.35 µM; 1,300 compounds, 49% hits; AID 602124, 2011
GFP quench: GFP fluorescence inhibitors and quenchers, artefact control for Rin1-Abl interaction inhibitor project, biochemical | shares compounds with Rin1-Abl PPI inh | inhibitors/quenchers counterscreen | inhibition, % at 6.75 µM | 1,300 compounds, 8.5% hits | AID 602125, 2011;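 also: ABL1-eGFP fusion protein alone without its partner RIN1-SBP; 0% = protein with vehicle and 100% = wells lacking protein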
GFP quench DR: GFP fluorescence inhibitors and quenchers, dose response, artefact control for Rin1-Abl interaction inhibitor project, biochemical; shares compounds with Rin1-Abl PPI inh; GFP fluorescence interference/quenching counterscreen; IC50, µM; 230 tested, under 10 active; AID 602182, 2012; call rule not given here;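 also: ABL1-eGFP fusion protein alone without its RIN1 binding partner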
An asterisk follows results filed as active; · = not tested or not shown. Rule as the data show it, unless noted: active = inhibition above about 6.5%; inactive = the rest.

SMILES | PKA-R1A act | Rin1-Abl PPI inh | PKA-R2B act | UCH37 DUB inh | UCH37 confirm | Rin1-Abl confirm | GFP quench | others
CN1C(=O)/C(=C/C=C2/CCCN2C)N(C)C1=S | 1 | -4 | 8 | 34* | 29 | · | ·
Cc1[nH][nH]c(=O)c1C(c1ccc(-c2cccc(Cl)c2)o1)c1c(C)[nH][nH]c1=O | -17 | 7.9* | 8 | 81* | 84* | 8.5* | 4
Cc1ccc(NC(NC(=O)c2cccs2)C(Cl)(Cl)Cl)cc1C (stereo not given) | -7 | -2 | -21 | 4 | · | · | ·
O=C1NNC(c2ccccc2)=N/C1=C\c1ccccc1Cl | -3 | 6.8* | -3 | 34* | 74* | 8.3* | -1
CC(C)CC#Cc1ccc2c(c1)O[C@H](CN(C)C(=O)Cc1ccncc1)[C@H](C)CN([C@H](C)CO)S2(=O)=O | -15 | 5 | 3 | · | · | · | ·
O=S(=O)(O)c1cc(O)c(N=Nc2ccc(O)cc2O)c2ccccc12 | 8 | 7 | 3 | 31* | 51* | · | ·
Cc1ccc(NS(=O)(=O)c2cc(C(=O)N3CCN(CCO)CC3)ccc2C)cc1 | -2 | 1 | 0 | 1 | · | · | ·
CC1CCN(CC(=O)Nc2sc3c(c2C#N)CCC3)CC1 | 2 | 1 | -6 | 37* | 9 | · | ·
O=C1NC(=S)S/C1=C\c1cc2ccccc2nc1N1CCCCC1 | 8 | 2 | 8 | 8 | · | · | ·
Fc1ccc(C2=NOC(c3nnc(-c4ccccc4)o3)C2)cc1 (stereo not given) | -10 | -2 | 13 | 2 | · | · | ·
Cc1ccc(N2C(=O)[C@@H]3[C@H](C2=O)C2c4ccccc4C=CN2[C@@H]3C(=O)c2ccco2)c(C)c1 (stereo not given in full) | -3 | 5 | 0 | 28* | 3 | · | ·
CCCC(=O)Nc1ccc(C(=O)COC(=O)c2c(C)noc2C)cc1 | 4 | 5 | -3 | 1 | · | · | ·
Nc1ccc2c(c1)C(=O)C(=O)c1ccccc1-2 | -9 | 10* | 11 | 99* | 101* | 5 | 4
Cc1[nH]n(-c2ccccc2)c(=O)c1C(C[N+](=O)[O-])c1ccc(Br)cc1 (stereo not given) | 4 | 34* | 13 | 29* | -21 | 0 | 0
Cc1ccc2c(c1)c(=O)c1c3n2CCN(C(=O)CCl)C3CC1 (stereo not given) | -2 | 9.4* | 2 | 4 | · | 2 | 5
CC(C)Sc1ccc(C(=O)Nc2ccc(F)cc2F)cn1 | -4 | 1 | -4 | 5 | · | · | ·
CCCCCc1ccc(OCCC[n+]2ccccc2)c(CCCCC)c1 | -2 | -4 | -2 | 30* | 36 | · | ·
O=C(c1ccco1)[C@@H]1[C@@H]2C(=O)N(c3ccccc3)C(=O)[C@@H]2C2c3ccccc3C=CN21 (stereo not given in full) | -13 | 2 | -3 | 64* | 5 | · | ·
O=c1cc(N2CCN(Cc3ccccc3)CC2)[nH]c(=O)n1-c1cccc(C(F)(F)F)c1 | 7 | 1 | 8 | -1 | · | · | ·
CCN(CC(=O)Nc1cc(Cl)ccc1C)C(=O)CSCc1c(C)noc1C | 3 | 4 | 4 | 2 | · | · | ·
O=C(O)CN1C(=O)/C(=C\c2ccccc2OCc2ccc(Cl)cc2Cl)SC1=S | 2 | -1 | -1 | 26* | 54* | · | ·
Cc1ccc(NC2=C(N3CCOCC3)C(=O)c3ccccc3C2=O)cc1 | 4 | 12* | -1 | 28* | 26 | -5 | 1
CCOC(=O)C1=C(C)OC2(O)c3ccccc3C(=O)C12O (stereo not given) | · | 22* | · | 79* | 72* | 36* | 0 | GFP quench DR=>68
O=C1C2C3C=CC([C@@H]2C(=O)N1Cc1cccnc1)C31CC1 (stereo not given in full) | -7 | 1 | -3 | 1 | · | · | ·
CC(C)(C)OC(=O)NCc1ccc(CNC(=O)c2[nH]cnc2C(=O)NC2CCN(C(=O)OC(C)(C)C)CC2)cc1 | 7 | 3 | -4 | 39* | -16 | · | ·
SMILES | PKA-R1A act | Rin1-Abl PPI inh | PKA-R2B act | UCH37 DUB inh | UCH37 confirm | Rin1-Abl confirm | GFP quench | others
COc1cc(NC(=S)NC2CC(C)(C)NC(C)(C)C2)c(OC)cc1Cl | -13 | 0 | -14 | 39* | 6 | · | ·
CC(C)(C)C(=O)C=c1[nH]c(=O)c(=Cc2ccc(C#N)cc2)s1 | · | · | · | 4 | · | · | ·
CC(C)n1cc(/C=C/c2cc[n+](C)cc2)c2ccccc21 | -15 | -133 | -4 | 28* | 19 | · | ·
CC(=O)C(C(C)=O)C1(O)C(=O)c2ccccc2C1=O | -8 | 23* | -4 | 70* | 78* | 19* | 0 | GFP quench DR=>68
COc1ccccc1NC(=O)C(=O)NCCCN1CCCC1=O | -5 | -1 | 2 | 4 | · | · | ·
O=c1cc(CO)oc(CN2CCN(Cc3ccccc3)CC2)c1O | -6 | 5 | -4 | -1 | · | · | ·
C=CCSc1ncccc1C(=O)NCc1ccccc1 | -9 | -2 | 1 | 2 | · | · | ·
CC(=O)C1=C(C)OC2(O)c3ccccc3C(=O)C12O (stereo not given) | · | 18* | · | 77* | 71* | 18* | -1 | GFP quench DR=>68
O=C(NC1(O)C(=O)c2ccccc2C1=O)c1ccccc1 | -1 | 28* | -6 | 84* | 74* | 29* | 2 | GFP quench DR=>68
CCN1C(=O)c2ccccc2Sc2ccc(C(=O)NCCC(C)C)cc21 | 2 | 2 | 1 | 1 | · | · | ·
O=C(NC1(O)C(=O)c2ccccc2C1=O)c1c(Cl)cccc1Cl | · | 14* | · | 80* | 52* | 28* | 2 | GFP quench DR=>68
COc1ccc(C(=O)CN2CC(C)SC2=Nc2ccc(Cl)cc2)cc1 (stereo not given) | -11 | -4 | -15 | 2 | · | · | ·
O=C(COC(=O)c1ccc([N+](=O)[O-])s1)NC(=O)NCc1ccccc1 | 4 | -3 | -2 | 67* | 10 | · | ·
CCOC(=O)c1c(=O)n(O)c2ccc(C)cc2[n+]1[O-] | 7 | 2 | -2 | 39* | 13 | · | ·
O=C1/C(=N\S(=O)(=O)c2cccs2)C([n+]2ccccc2)=C([O-])c2ccccc21 | -1 | -6 | -13 | 51* | 40 | · | ·
CCC(C)c1ccc(S(=O)(=O)N2CC(=O)Nc3ccccc32)cc1 (stereo not given) | -6 | 5.8* | -3 | 4 | · | -1 | 1
CCCCNCCCOc1cccc(Cl)c1 | -2 | 1 | 0 | -1 | · | · | ·
Cc1oc(-c2ccccc2F)nc1CS(=O)(=O)CC(=O)NCc1ccccc1Cl | -7 | 0 | 5 | 5 | · | · | ·
CC1=C(C#N)C2(O)C(=O)c3ccccc3C2(O)N1 (stereo not given) | -1 | -2 | 3 | -2 | · | · | ·
CCN(CC)C(=O)CSC1=Nc2ccccc2C2=NC(c3ccccc3)C(=O)N12 (stereo not given) | 3 | -3 | 3 | -174 | · | · | ·
